Here are results for 15 molecules from ChEMBL document CHEMBL1154235, “Rational design and semisynthesis of betulinic acid analogues as potent topoisomerase inhibitors” (J Nat Prod, 2009).

The subject of one test is SW948. As to the kind of experiment: Antiproliferative activity against human SW948 cells after 3 days by XTT assay. The format is functional, cell-based. The settings on record: SW948, 72 h. The method in brief: (§1)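 Cells plated at 4000/well and grown 1 day at 37 °C, then exposed to a range of drug concentrations for 3 more days. Read-out by XTT tetrazolium reduction on a plate reader. Each concentration run in triplicate. IC50 taken from a linear-quadratic fit. Assays repeated two or three times and reported as mean ± SE. HCT-116 kept in modified McCoy's 5a and SW948 in Leibovitz's L-15, each with 10% heat-inactivated FBS and 2 mM L-glutamine.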
In general terms: Tetrazolium assays rely on reduction of a dye to a coloured formazan, in cell work by metabolically active cells.

Test [1] deals with MDA-MB-231. Put plainly: Antiproliferative activity against human MDA-MB-231 cells after 3 days by MTT assay. The format is functional, cell-based. To be noted: MDA-MB-231, 72 h. The method in brief:
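MDA-MB-231 cells kept in RPMI 1640 with 10% heat-inactivated FBS and 25 mM HEPES at 37 °C in 5% CO2. Plated at about 15 000/well and preincubated 1 day, then exposed to compound for 3 days at 37 °C, with doses in triplicate. MTT added for 4 h, formazan dissolved in detergent overnight at room temperature in the dark, OD read at 580 nm against a cell-free blank. Cell numbers from a calibration curve; IC50 from dose-response curves.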

Another test relates to HCT-116. As to the kind of experiment: Antiproliferative activity against human HCT116 cells after 3 days by XTT assay. The settings on record: HCT-116, 72 h. In kind it is functional, cell-based. The method in brief: as §1
Test [2] deals with T1, DNA topoisomerase 1 (Homo sapiens) (UniProt P11387).
T1 sequence (whole entry): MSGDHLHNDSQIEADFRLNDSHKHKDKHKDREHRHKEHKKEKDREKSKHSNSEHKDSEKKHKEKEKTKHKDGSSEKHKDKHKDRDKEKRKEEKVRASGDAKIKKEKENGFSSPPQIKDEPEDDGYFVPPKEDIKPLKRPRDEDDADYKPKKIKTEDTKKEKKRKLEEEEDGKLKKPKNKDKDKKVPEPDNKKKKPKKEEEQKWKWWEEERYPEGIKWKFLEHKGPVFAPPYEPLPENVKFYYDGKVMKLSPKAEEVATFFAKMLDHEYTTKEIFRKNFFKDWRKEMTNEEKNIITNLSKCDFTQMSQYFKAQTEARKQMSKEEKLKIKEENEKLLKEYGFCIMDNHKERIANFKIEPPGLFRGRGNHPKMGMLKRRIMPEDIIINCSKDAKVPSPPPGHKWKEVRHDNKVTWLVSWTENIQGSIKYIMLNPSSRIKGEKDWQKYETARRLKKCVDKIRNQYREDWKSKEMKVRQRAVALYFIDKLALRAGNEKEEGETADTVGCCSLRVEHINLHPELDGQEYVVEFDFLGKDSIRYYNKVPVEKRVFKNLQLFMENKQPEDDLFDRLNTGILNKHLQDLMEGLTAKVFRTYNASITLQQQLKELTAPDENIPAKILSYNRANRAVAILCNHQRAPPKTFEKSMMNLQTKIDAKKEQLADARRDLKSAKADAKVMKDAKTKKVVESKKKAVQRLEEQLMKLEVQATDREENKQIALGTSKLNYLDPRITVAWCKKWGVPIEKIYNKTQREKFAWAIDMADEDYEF
Put plainly: Inhibition of topoisomerase 1 catalytic activity assessed as relaxation of supercoiled plasmid DNA at 100 uM after 30 mins by agarose gel electrophoresis. Put shortly: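 Compound at 100 µM final with topoisomerase I (2U), 37 °C 30 min. Stopped with 1% SDS, proteinase K digestion, 1% agarose TAE gel, ethidium bromide stain, imaging quantitation. Scored 0 to 3+ against camptothecin.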

The target of test [3] is DNA topoisomerase 2-alpha (Homo sapiens) (UniProt P11388). As to the kind of experiment: Inhibition of topoisomerase 2 alpha catalytic activity assessed as decatenation of kinetoplast DNA at 100 uM after 15 mins by agarose gel electrophoresis.
Chain of DNA topoisomerase 2-alpha (Homo sapiens) (P11388 whole entry): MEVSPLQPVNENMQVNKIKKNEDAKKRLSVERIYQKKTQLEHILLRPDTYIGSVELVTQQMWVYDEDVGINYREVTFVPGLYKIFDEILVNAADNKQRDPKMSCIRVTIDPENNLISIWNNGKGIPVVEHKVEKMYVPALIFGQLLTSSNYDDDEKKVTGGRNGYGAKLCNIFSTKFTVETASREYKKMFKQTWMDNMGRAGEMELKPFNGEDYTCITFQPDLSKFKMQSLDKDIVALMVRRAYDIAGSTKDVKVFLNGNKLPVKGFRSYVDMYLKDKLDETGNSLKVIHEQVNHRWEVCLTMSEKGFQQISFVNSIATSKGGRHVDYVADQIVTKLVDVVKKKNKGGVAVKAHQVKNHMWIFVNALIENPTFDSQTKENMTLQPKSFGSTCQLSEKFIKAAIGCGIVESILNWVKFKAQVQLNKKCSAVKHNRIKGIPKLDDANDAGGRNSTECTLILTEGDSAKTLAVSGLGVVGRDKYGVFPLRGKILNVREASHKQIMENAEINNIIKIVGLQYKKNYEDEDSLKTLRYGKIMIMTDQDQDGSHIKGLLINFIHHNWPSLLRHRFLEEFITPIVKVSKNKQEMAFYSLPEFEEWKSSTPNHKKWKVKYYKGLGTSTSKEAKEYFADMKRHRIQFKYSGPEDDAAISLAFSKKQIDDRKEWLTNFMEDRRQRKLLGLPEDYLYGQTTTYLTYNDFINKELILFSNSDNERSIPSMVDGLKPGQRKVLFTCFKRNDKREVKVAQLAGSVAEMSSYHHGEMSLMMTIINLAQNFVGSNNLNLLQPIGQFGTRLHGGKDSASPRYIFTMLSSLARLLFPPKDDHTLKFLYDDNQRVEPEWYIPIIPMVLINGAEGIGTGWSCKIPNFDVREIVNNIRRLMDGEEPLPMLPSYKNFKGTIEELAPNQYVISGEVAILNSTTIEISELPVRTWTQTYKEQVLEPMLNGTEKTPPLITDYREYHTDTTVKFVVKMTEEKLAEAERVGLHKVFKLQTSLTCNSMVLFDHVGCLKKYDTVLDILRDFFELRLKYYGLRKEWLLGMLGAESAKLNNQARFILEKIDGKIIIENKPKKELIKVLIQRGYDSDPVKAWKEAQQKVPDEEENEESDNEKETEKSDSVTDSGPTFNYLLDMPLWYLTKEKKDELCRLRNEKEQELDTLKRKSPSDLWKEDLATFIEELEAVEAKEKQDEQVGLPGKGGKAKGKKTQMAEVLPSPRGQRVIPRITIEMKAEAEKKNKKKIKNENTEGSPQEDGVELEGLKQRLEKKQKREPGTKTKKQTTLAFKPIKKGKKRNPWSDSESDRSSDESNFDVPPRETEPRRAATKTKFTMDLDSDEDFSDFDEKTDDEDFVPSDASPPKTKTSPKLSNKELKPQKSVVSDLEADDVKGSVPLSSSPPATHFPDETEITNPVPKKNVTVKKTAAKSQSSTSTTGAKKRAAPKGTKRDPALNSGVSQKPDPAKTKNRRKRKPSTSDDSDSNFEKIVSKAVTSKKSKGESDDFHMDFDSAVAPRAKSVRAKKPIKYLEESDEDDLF
For test [4], the system named is MDA-MB-231. Put plainly: Growth inhibition of human MDA-MB-231 cells. The format is functional.
The subject of the next test is HL-60(TB). Put plainly: Growth inhibition of human HL-60(TB) cells. In kind it is functional.

The structures appear in SMILES notation. The source made the active and inactive calls. The rule behind the calls is not given here.

As a reminder, the IC50 is the point on the concentration scale where inhibition reaches its midpoint. Low values mean inhibition by little substance, high ones a need for much substance. For `C=C(C=O)[C@@H]1CC[C@]2(C(=O)O)CC[C@]3(C)[C@H](CC[C@@H]4[C@@]5(C)CC[C@H](O)C(C)(C)[C@@H]5CC[C@]43C)[C@@H]12`, the IC50 with SW948 worked out at 14.9 µM; in the test on MDA-MB-231 [1], 1.37 µM; with HCT-116, 4.38 µM. Besides, in test [2], the inhibition result was “Active”. In test [3], the inhibition result was “inactive”.

Take `CC[C@@]1(O)C(=O)OCc2c1cc1n(c2=O)Cc2cc3ccccc3nc2-1` [CAMPTOTHECIN]: the figures for the IC50 in the test on SW948 and in the test with HCT-116 were 0.16 µM and 0.13 µM, respectively.

Turning to `C=C(C)[C@@H]1CC[C@]2(C(=O)NS(=O)(=O)c3ccccc3)CC[C@]3(C)[C@H](CC[C@@H]4[C@@]5(C)CC[C@H](OC(=O)NS(=O)(=O)c6ccccc6)C(C)(C)[C@@H]5CC[C@]43C)[C@@H]12`, the IC50 in the test on SW948 was determined as 17.4 µM; with MDA-MB-231 [1] it was 0.92 µM; in the test with HCT-116, 13.3 µM. In addition, the inhibition result in test [2] and in test [3] was “Active” in each case.

On to `C=C(C)[C@@H]1CC[C@]2(C(=O)O)CC[C@]3(C)[C@H](CC[C@@H]4[C@@]5(C)CC[C@H](OS(=O)(=O)c6ccccc6)C(C)(C)[C@@H]5CC[C@]43C)[C@@H]12`, for which the IC50 was found to be 6.84 µM with SW948, 0.8 µM in the test with MDA-MB-231 [1] and 21.3 µM in the test on HCT-116. The inhibition entry in test [2] was “inactive”. The inhibition entry in test [3] is “Active”.

For the molecule `C=C(C)[C@@H]1CC[C@]2(C(=O)O)CC[C@]3(C)[C@H](CC[C@@H]4[C@@]5(C)CCC(=O)C(C)(C)[C@@H]5CC[C@]43C)[C@@H]12` [BETUNOLIC ACID], the IC50 in the test with SW948 came out at 19.2 µM; in the test with MDA-MB-231 [1], 9.77 µM; in the test on HCT-116, 2.61 µM. Moreover, the inhibition entry in test [2] and in test [3] was “inactive” in each case.

With `C=C(C)[C@@H]1CC[C@]2(C(O)=S)CC[C@]3(C)[C@H](CC[C@@H]4[C@@]5(C)CC[C@H](OP(=S)(S)c6ccc(OC)cc6)C(C)(C)[C@@H]5CC[C@]43C)[C@@H]12` (stereo partly specified), the values for the IC50 with SW948, in the test on MDA-MB-231 [1] and in the test on HCT-116 were greater than 25 µM, 9.83 µM and greater than 25 µM, respectively. Besides, the inhibition entry in test [2] and in test [3] was “Active” throughout.

In the case of `C=C(C)[C@@H]1CC[C@]2(C(=O)O)CC[C@]3(C)[C@H](CC[C@@H]4[C@@]5(C)CC[C@H](OC(=O)Nc6ccc(-c7ccccc7)cc6)C(C)(C)[C@@H]5CC[C@]43C)[C@@H]12`, the IC50 with SW948, in the test with MDA-MB-231 [1] and in the test with HCT-116 was greater than 25 µM in each case. In addition, the inhibition entry in test [2] was “inactive”. The inhibition entry in test [3] was “Active”.

The GI50 is the concentration that inhibits growth by half. Low readings indicate more potent growth inhibition, high ones less potent growth inhibition. Turning to `C=C(C)[C@@H]1CC[C@]2(C(=O)O)CC[C@]3(C)[C@H](CC[C@@H]4[C@@]5(C)CC[C@H](O)C(C)(C)[C@@H]5CC[C@]43C)[C@@H]12` [BETULINIC ACID], the GI50 in the test with MDA-MB-231 [4] is 3.98 µM; in the test on HL-60(TB), 3.16 µM. Also, the values for the IC50 with SW948, with MDA-MB-231 [1] and in the test with HCT-116 were 10.5 µM, 15.2 µM and 13.5 µM, respectively. The inhibition result in test [2] and in test [3] was “inactive” throughout.

In the test on SW948, `COc1cc([C@@H]2c3cc4c(cc3[C@@H](O[C@@H]3O[C@@H]5CO[C@@H](C)O[C@H]5[C@H](O)[C@H]3O)[C@H]3COC(=O)[C@H]23)OCO4)cc(OC)c1O` [ETOPOSIDE] had an IC50 of 1.3 µM. Moreover, the inhibition result in test [3] is “Active”.

Turning to `C=C(C)[C@@H]1CC[C@]2(C(=O)O)CC[C@]3(C)[C@H](CC[C@@H]4[C@@]5(C)CC[C@H](OC(=O)NCc6ccccc6)C(C)(C)[C@@H]5CC[C@]43C)[C@@H]12`, the IC50 in the test with SW948 is greater than 25 µM; with MDA-MB-231 [1], 0.45 µM; in the test on HCT-116 it was 22.2 µM. Further, the inhibition result in test [2] and in test [3] was “Active” each time.

Take `CC1(C)[C@@H](O)CC[C@]2(C)[C@H]3CC[C@@H]4[C@H]5[C@H]([C@]6(C)CO6)CC[C@]5(C(=O)O)CC[C@@]4(C)[C@]3(C)CC[C@@H]12`: the IC50 in the test on SW948 was greater than 25 µM; in the test on MDA-MB-231 [1], 4.08 µM; in the test on HCT-116, greater than 25 µM. The inhibition result in test [2] and in test [3] was “inactive” throughout.

For `C[C@H](C=O)[C@@H]1CC[C@]2(C(=O)O)CC[C@]3(C)[C@H](CC[C@@H]4[C@@]5(C)CC[C@H](O)C(C)(C)[C@@H]5CC[C@]43C)[C@@H]12`, the IC50 with SW948 was greater than 25 µM; in the test with MDA-MB-231 [1] it was 0.17 µM; in the test on HCT-116, greater than 25 µM. The inhibition entry in test [2] was “Active”. Further, the inhibition result in test [3] was “inactive”.

Turning to `C=CCNC(=O)O[C@H]1CC[C@]2(C)[C@H]3CC[C@@H]4[C@H]5[C@H](C(=C)C)CC[C@]5(C(=O)O)CC[C@@]4(C)[C@]3(C)CC[C@H]2C1(C)C`, the IC50 stood at 17.6 µM with SW948, 0.65 µM in the test on MDA-MB-231 [1] and 17.7 µM in the test with HCT-116. Besides, the inhibition entry in test [2] was “inactive”. Also, in test [3], the inhibition entry is “Active”.

In the case of `C=C(C)[C@@H]1CC[C@]2(C(=O)O)CC[C@]3(C)[C@H](CC[C@@H]4[C@@]5(C)CC[C@H](OC(=O)Nc6cccc7ccccc67)C(C)(C)[C@@H]5CC[C@]43C)[C@@H]12`, the IC50 in the test with SW948, with MDA-MB-231 [1] and with HCT-116 was greater than 25 µM in each case. The inhibition entry in test [2] is “inactive”. Further, the inhibition entry in test [3] was “Active”.

In the case of `C=C(C)[C@@H]1CC[C@]2(C(O)=S)CC[C@]3(C)[C@H](CC[C@@H]4[C@@]5(C)CCC(=O)C(C)(C)[C@@H]5CC[C@]43C)[C@@H]12`, the IC50 in the test on SW948, with MDA-MB-231 [1] and in the test with HCT-116 was greater than 25 µM throughout. The inhibition entry in test [2] and in test [3] was “inactive” each time.
